Screens from PubChem.
In the library only some 2.1% were active in any assay of this set; here they are far more common.
MsrA act: bovine MsrA enzyme activators, primary screen, biochemical, absorbance, HTS. activation, % at 10.6 µM. purified bovine MsrA, absorbance read-out. Methionine sulfoxide reductase A (Bos taurus). 360,000 tested, 0.3% active; in the data active = activation above about 7.5%;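 note: 0% = vehicle and 100% = reference activator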
PKA-R1A act: activators of PKA-R1A holoenzyme, primary screen, biochemical, fluorescence polarization, Cy5-IP20, bovine R1A, mouse PKAc. PKA-R1A dissociation; scaled: DMSO 0%, 113 µM cGMP 100%. AID 504707, 2011. activation, % at 11.4 µM. 340,000 tested, 0.083% active;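 active = percent activation above the mean of all tested compounds plus 3 SD, cut at about 19% in these data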;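 note: higher means more PKAc released from R1A so a rise in polarization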
PKA-R2B activ: activators of PKA-R2B holoenzyme, primary screen, biochemical, fluorescence polarization, Cy5-IP20, human; AID 504700, 2011; PKA-R2B holoenzyme dissociation; R2B truncated from residue 108, S112A mutant; 0% DMSO only, 100% 113 µM cGMP; 340,000 tested, 0.079% active; cAMP-dependent protein kinase catalytic subunit beta (Homo sapiens) + cAMP-dependent …; activation, % at 11.4 µM;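 active = activation above a cutoff set at the mean over all compounds plus 3 SD, cut at about 18% in these data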;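 note: higher means more holoenzyme dissociation and a rise in polarization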
Target sequence (P31323 whole entry, looked up, other chains not shown, the tested form may be a part): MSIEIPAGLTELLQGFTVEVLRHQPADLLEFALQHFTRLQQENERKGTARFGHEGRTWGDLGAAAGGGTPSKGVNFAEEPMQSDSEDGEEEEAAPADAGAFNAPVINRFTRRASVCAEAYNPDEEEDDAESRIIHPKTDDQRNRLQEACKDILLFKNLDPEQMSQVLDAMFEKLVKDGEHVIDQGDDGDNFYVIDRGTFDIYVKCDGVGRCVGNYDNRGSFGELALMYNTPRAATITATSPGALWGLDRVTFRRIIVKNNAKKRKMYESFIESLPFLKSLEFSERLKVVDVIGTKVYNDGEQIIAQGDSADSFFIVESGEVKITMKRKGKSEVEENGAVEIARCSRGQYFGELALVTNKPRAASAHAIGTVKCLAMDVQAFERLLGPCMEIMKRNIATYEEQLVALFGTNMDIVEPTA
MsrA inh: bovine MsrA enzyme inhibitors, primary screen, biochemical, absorbance, HTS; 360,000 tested, 0.75% active; AID 651718, 2012; Methionine sulfoxide reductase A (Bos taurus); purified bovine MsrA, absorbance read-out; inhibition, % at 15.5 µM; in the data active = inhibition above about 4.5%;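 note: 0% = vehicle wells with enzyme and 100% = reference inhibitor wells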
IMP-1 inhibitor: IMP-1 metallo-beta-lactamase inhibitors, primary screen, biochemical, epi-absorbance readout, Pseudomonas aeruginosa enzyme | 290,000 tested, 0.45% active | inhibition, % at 5.6 µM | purified IMP-1, nitrocefin hydrolysis, epi-absorbance fluorescence | AID 1556, 2009 | metallo-beta-lactamase IMP-1 (Pseudomonas aeruginosa);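 active = inhibition above the mean plus 3 SD of all compounds in the same screening run, cut at about 4.5% in these data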;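 note: 0% = IMP-1 with DMSO and 100% = DMSO wells lacking enzyme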
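Material – recombinant IMP-1 enzyme, purified · Amount – IMP-1 0.2 nM before substrate addition · Medium – HEPES buffer pH 7.1 with ZnSO4 and Brij 35 · Timing – 25 °C, 15 min preincubation, 25 min reaction · Measured by – plate fluorescence quenching by hydrolysis product, ex 480/em 530 nm · Read-out – percent enzyme inhibition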
VIM-2 inh: VIM-2 metallo-beta-lactamase inhibitors, primary screen, biochemical, epi-absorbance readout, Pseudomonas aeruginosa enzyme | purified VIM-2, nitrocefin hydrolysis, epi-absorbance fluorescence | 290,000 tested, 0.89% active | AID 1527, 2009 | inhibition, % at 5.6 µM;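 active = inhibition above the mean of all tested compounds plus 3 SD, cutoff set per screening run, cut at about 7.5% in these data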;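 note: red hydrolysis product quenches plate fluorescence so inhibitors raise well fluorescence; 0% = enzyme with DMSO and 100% = DMSO without enzyme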
* = called active by the depositor; . = not tested or not shown.

SMILES	MsrA act	PKA-R1A act	PKA-R2B activ	MsrA inh	IMP-1 inhibitor	VIM-2 inh
C/C(=N\NC(=O)CNC(=O)C1COc2ccccc2O1)c1ccc(Cl)cc1 (stereo unspecified)	-5.6	-8.8	-1.4	-0.4	-0.3	-1.4
COc1ccc(CN2CCC[C@]3(N[C@H](c4ccccc4)[C@@H]4C(=O)N(Cc5ccccc5)C(=O)[C@@H]43)C2=O)cc1	-1.0	-3.8	-17.3	0.3	.	.
Nc1nonc1C(=O)NCCN=Cc1cc(Cc2ccccc2)cc(Br)c1O	-9.0	-0.4	-7.0	.	8.7*	-4.2
Cn1c(CNC(=O)CNS(=O)(=O)c2ccc(Br)cc2)cc(=O)n(C)c1=O	-4.2	-10.8	-1.0	-0.3	-0.2	-0.2
Cc1cc(C)nc(N2C(=O)CC(C(C)c3ccccc3)C2=O)n1 (stereo unspecified)	1.1	10.0	-10.4	-0.1	9.3*	-1.0
Cc1ccccc1NC(=O)C1c2cccc[n+]2CC(=O)N1c1c(C)cccc1C (stereo unspecified)	-3.6	0.0	-6.0	-0.6	14.2*	-1.4
COc1ccc(NC(=O)N(C)C[C@@H]2OCc3cnnn3CCCC(=O)N([C@@H](C)CO)C[C@@H]2C)cc1	.	.	.	0.6	.	.
CCc1c(C)nc2ncnn2c1NCCc1ccc(OC)cc1	-1.5	-8.5	0.6	0.4	-3.9	8.9*
Cc1ccc(Cl)cc1Nc1nc(-c2sc(NC(=O)c3cccc(Cl)c3)nc2C)cs1	.	.	.	.	-0.3	-5.7
O=C(CC1SC(=O)N(c2ccccc2)C1=O)Nc1cccc2ccccc12 (stereo unspecified)	-5.8	5.3	2.2	-0.9	4.8*	-0.3
CCN(CC)c1ncnc2c1sc1nc(N3CCOCC3)c3c(c12)CCC3	.	.	.	.	7.0*	-0.2
COc1cc(C(=O)NC(=S)Nc2ccc([N+](=O)[O-])cc2)cc(OC)c1OC	-5.5	1.8	2.2	0.0	4.6*	-1.0
COC(=O)[C@]12C[C@H](CC(=O)NCc3ccc(C)o3)C(=O)N(CCC3=CCCCC3)C1=C[C@H](COCc1ccccc1)O[C@@H]2C	.	.	.	-0.2	.	.
CCCC[C@@H](CN[C@H](C)CNC)NCC1CCC(C(C)(C)C)CC1 (stereo partly specified)	.	.	.	-1.6	3.8	-2.5
CCOC(=O)N1CCN(c2ccc(C(C)=O)cc2F)CC1C (stereo unspecified)	-4.5	-3.0	-4.7	4.6*	-0.8	-1.8
CCOC(=O)N(C)c1c(CC)nc2c(OCc3ccccc3C)cccn12	4.0	.	.	2.9	.	.
Nc1ccc2nc(-c3ccccc3)[nH]c2c1	-3.4	-8.7	0.8	3.3	0.2	3.2
Nc1nc(=S)c2ncn(C3CCCCC3)c2[nH]1	2.9	2.0	-2.0	4.6*	.	.
S=c1[nH]nc(-c2ccc(Cl)cc2Cl)n1-c1ccccc1	-4.8	-10.2	-6.9	-0.5	-6.0	0.9
CC(C)N(C(=O)CSc1nnc(NC(=O)c2cccs2)s1)C(C)C	-1.4	-4.2	1.9	2.1	-2.6	10.0*
Cc1sc(-c2ccncc2)nc1OC(=O)c1cc(Cl)cc(Cl)c1	0.5	7.8	5.0	-0.2	5.7*	-1.5
COC(=O)c1ccc(NC(=S)NNC(=O)c2ccccc2)cc1	3.2	-6.4	-2.8	1.3	-0.5	-2.3
N/C(=N\OC(=O)c1ccccc1Br)c1ccc([N+](=O)[O-])cc1	-2.5	2.8	9.8	0.6	11.6*	-2.1
CCOC(=O)c1sc2nc(C)nc(NCc3ccc(F)cc3)c2c1C	0.6	-3.1	-6.5	2.6	-1.8	1.4
C[C@H]1[C@@H]2C[C@@]3(O[C@H](c4ccccn4)N=C3C[C@@H]1c1ccccc1)N(Cc1ccncc1)C2=O	.	.	.	-1.1	.	.
SMILES	MsrA act	PKA-R1A act	PKA-R2B activ	MsrA inh	IMP-1 inhibitor	VIM-2 inh
CCn1c(=NC(=O)CN2C(=O)CCC2=O)sc2c(OC)ccc(OC)c21	-9.8	5.2	2.2	0.1	4.6*	-0.4
COc1ccc(NC(=O)c2cc3c(COC(C)=O)cnc(C)c3oc2=Nc2cccc(C(=O)O)c2)c(OC)c1	-13.2	19.3*	-3.4	.	-0.8	0.6
CCC(C)[C@@H](N)C(=O)N/N=C/c1ccc2ncccc2c1 (stereo partly specified)	-4.5	-4.8	-3.1	-1.3	0.8	7.8*
COCC(C)n1c(SCC(=O)NC(=O)Nc2ccc3c(c2)OCCO3)nc2ccccc2c1=O (stereo unspecified)	-1.9	-7.1	5.7	-0.6	5.5*	-1.2
COC(=O)[C@]12C[C@H](CC(=O)NCc3cccc4ccccc34)C(=O)N(Cc3ccc4c(c3)OCO4)C1=C[C@H](COCc1ccccc1)O[C@@H]2C	.	.	.	0.9	.	.
CC1(C)Cc2c(c(-c3ccco3)nc3sc4c(NCCCO)ncnc4c23)CO1	-9.6	-5.0	-18.0	0.4	9.3*	1.3
CC1=CC2=NC(=O)/C(=C\c3cc(C)n(-c4cccc(Cl)c4)c3C)C(=N)N2O1	-9.8	1.4	3.5	-1.1	-3.1	-2.0
O=C(Nc1ccccc1)c1cc2ccccc2c(=O)s1	-12.8	-1.4	1.1	0.3	-2.4	-0.1
C(=N\n1cnnc1)/c1ccc(N2CCOCC2)cc1	-10.8	7.7	1.3	4.2	-2.3	-2.7
CCc1ccc2c(COC(=O)C3CSC4(C)CCC(=O)N34)cc(=O)oc2c1 (stereo unspecified)	-6.5	3.2	-2.6	3.1	.	.
COc1ccc(/C=C/C(=O)NCC2COc3ccccc3O2)c(OC)c1 (stereo unspecified)	-6.4	-6.6	7.0	2.8	-2.9	-2.3
O=C1c2ccccc2S(=O)(=O)N1CC(O)COc1ccc(Cl)cc1 (stereo unspecified)	-12.9	-0.7	-9.7	0.5	-1.3	1.1
CCSc1nc(NCCN(C)C)c2c3c(sc2n1)COC(C)(CC)C3 (stereo unspecified)	-1.4	2.1	-2.9	-0.6	-2.9	8.5*
Cc1c(OCc2nn[nH]n2)ccc2c3c(c(=O)oc12)CCC(C)C3 (stereo unspecified)	-3.8	4.5	2.0	1.1	-2.7	1.1
Cc1nc2c(OCc3ccc(Cl)cc3)cccn2c1N(C)C(=O)CCC1CCCC1	-3.7	.	.	0.0	.	.
COc1ccc(C=NN(C)C(=O)Nc2cccc(Cl)c2)cc1OC	.	.	.	0.1	.	.
CC(/C=N/NC(=O)CN1CCN(Cc2ccc(Cl)cc2)CC1)=C\c1ccco1	-9.4	-4.9	-9.6	2.6	-2.0	-3.1
CC1CCCC(NC(=O)Cn2c(Cl)nc3c2c(=O)n(C)c(=O)n3C)C1C (stereo unspecified)	-5.0	-6.6	0.3	-0.6	.	.
CCOC(=O)C1=C[C@@H](C(C)C)N(S(=O)(=O)c2ccc(C)cc2)[C@H]1c1ccc(C(C)C)cc1	-0.6	.	.	1.1	.	.
